PostGolgi ctrl = growth inhibition of yeast control strain, primary screen, counter-screen for post-Golgi transport modulator project. efflux-deficient yeast background strain, growth absorbance A615, 16 h. inhibition, % at 10 µM. 98,000 compounds, 5% hits
PostGolgi yeast = phenotypic screen on post-Golgi transport, primary screen. 98,000 compounds, 0.9% hits. inhibition, % at 10 µM. post-Golgi transport phenotypic cell assay. AID 739, 2007;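 also: yeast cells grown in 1536-well plates; yeast grown about 18 h at 30C before absorbance read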
Yeast life ext = compounds extending yeast replicative lifespan, primary screen, S. cerevisiae, OD615; S. cerevisiae growth with nicotinamide; deaD strain in restrictive glucose medium; inhibition of the nicotinamide effect, % at 10 µM; 130,000 compounds, 0.68% hits; AID 775, 2007;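 active = inhibition above a set limit, placed 3 SD over the median of all compounds, cut at about 26% in these data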
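System: DeaD-strain S. cerevisiae / Buffer or medium: CSMM-D, restrictive glucose (dextrose) synthetic minimal medium / Probe or stimulus: nicotinamide, 1.5 mM, co-present with compound / Compound: one concentration, 10 µM, DMSO 0.25% / Incubation: 48 h compound exposure at 30 °C, humidified / Technique: optical density (absorbance) at 615 nm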
Yeast growth inh = growth inhibitors of yeast BB579 in restrictive medium, primary screen, yeast lifespan-shortening project, S. cerevisiae; OD615, 48 h; inhibition, % at 10 µM; 140,000 compounds, 0.51% hits; AID 804, 2007;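 active = inhibition above a set limit, 3 SD over the mean compound inhibition, cut at about 44% in these data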
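Test system: Saccharomyces cerevisiae DeaD strain BB579, replicative lifespan model yeast | Buffer or medium: Restrictive CSMM-D medium | Doses: One dose, 10 µM compound with 0.25% DMSO | Incubation: 48 h exposure, 30 °C | Detection: Culture absorbance at 615 nm | Control set: Amphotericin B at 10 µg/mL as positive control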
Numbers stand for hits; . = inactive; / = not tested or not shown. The full list was thinned out, with hits kept by preference. Rule as the data show it, unless noted: active = inhibition above about 30%; inactive = the rest.

SMILES	PostGolgi ctrl	PostGolgi yeast	Yeast life ext	Yeast growth inh
O=C(Nc1ccc(O)cc1)C1CCCO1 (configuration not stated)	.	.	52.5	.
Clc1ccc(CN2CCN(c3ncnc4scc(-c5cccs5)c34)CC2)cc1	58	.	.	.
O=C(O)C12CC3CC(C1)CC(n1cnc(Cl)n1)(C3)C2	.	.	.	.
CCOc1ccccc1N1CCN(C(=O)c2cc(C)oc2C)CC1	.	.	.	.
c1ccc2nc3c(nc2c1)[nH]c1ccccc13	/	/	/	76.9
O=c1[nH]nc(Sc2ncnc3sccc23)n1CCc1ccccc1	.	.	.	.
CCOc1cccc(-c2nnc3sc(C4CCCCC4)nn23)c1	33	.	.	.
CC(=O)C(C(C)=O)c1c(Cl)c(O)c(O)c2c(C(=O)c3ccccc3)coc12	.	.	37	.
Cc1cccc(/C=c2\s/c(=C\C(=O)C(C)(C)C)[nH]c2=O)c1	36	.	.	.
Cc1c(C)c2cc(Cl)c(O)c(CN3CCN(C)CC3)c2oc1=O	.	36	.	.
O=C(N1CCN(c2ccccc2)CC1)C12CC3CC(CC(C3)C1)C2	45	.	.	.
CC(=O)N1CCc2cc(S(=O)(=O)Nc3cccc(C(F)(F)F)c3)ccc21	.	.	.	.
CC(=O)c1cccc(NC(=O)c2ccc3c(Cl)c4c(nc3c2)CCCC4)c1	/	/	.	.
O=C1Nc2ccccc2N(O)N1c1ccc(S(=O)(=O)N2CCOCC2)cc1	/	/	.	.
CCOC(=O)N1CCN(S(=O)(=O)c2ccc(Br)s2)CC1	.	.	.	.
Cn1c(O)c(N=NC(=O)Cn2c(C(F)(F)F)nc3ccccc32)c2ccccc21	/	/	.	.
O=C(CCCOc1ccc(Cl)cc1Cl)N1CCCc2ccccc21	48.4	.	.	.
CC(C)OCCCNC(=O)c1cc2c(=O)n(C)c3ccccc3c2n1C	32	.	.	.
COC(=O)CCN(C(=O)C1C2CC3CC(C2)CC1C3)c1ccccn1 (configuration not stated)	.	.	.	.
CCOC(=O)C1CCCN(C(=O)Nc2cccc(Cl)c2)C1 (configuration not stated)	.	.	.	.
c1ccc(-c2c3ccccc3nc3[nH]c4ccccc4c23)cc1	/	/	.	.
CN1CCN(Cc2c(O)ccc3occ(C(=O)c4ccccc4)c23)CC1	.	.	.	.
O=C(Nc1ccccc1Sc1ccccc1)C1CCCO1 (configuration not stated)	38.2	.	.	.
CC(C)N(C(=O)CSc1nnc(CN2CCCCCC2=O)n1-c1ccccn1)C(C)C	.	.	.	.
O=c1c2nnn(Cc3ccccc3)c2ncn1C/C=C/c1ccccc1	.	.	.	.
SMILES	PostGolgi ctrl	PostGolgi yeast	Yeast life ext	Yeast growth inh
CCN(CC)S(=O)(=O)c1ccc(N2CCOCC2)c(NC(=O)C2CCCC2)c1	/	/	.	.
O=C(CN1CCN(c2ccccn2)CC1)Nc1ccc(Oc2ccccc2)cc1	.	58.3	.	.
COc1ccc(OC)c(-c2cc(C(=O)Nc3c(C)nn(Cc4ccccc4)c3C)no2)c1	37.7	.	.	.
O=C(N/N=C/c1cccc(OCC(=O)N2CCCC2)c1)C(=O)Nc1ccccc1F	/	/	.	.
CCN(CC)c1nc2c(s1)C(=O)CC(C)(C)C2	.	.	.	.
NNC(=O)CN1C(c2ccc(Cl)cc2)=Nc2ccc(Br)cc2C1c1ccccc1 (configuration not stated)	.	.	.	.
COCCCNCC(=O)Nc1ccc(OC(F)(F)F)cc1	42	.	.	.
CC(C)(C)SCCNC(=O)c1ccc(Cl)c([N+](=O)[O-])c1	/	/	.	.
O=c1c2ccccc2nc(-c2ccoc2)n1CCc1ccccc1	41	.	.	.
CCN(CC)c1ccc(-c2nc3cnccc3n2C)cc1	.	38	.	.
COC(=O)c1c(NS(=O)(=O)Cc2ccccc2)sc2c1CCCC2	41	.	.	.
COC(=O)C1=C(N)Oc2cc(C)n(C)c(=O)c2C1c1ccc(Cl)c(Cl)c1 (configuration not stated)	45.5	.	.	.
COc1cccc(OCCCCCCN2CCOCC2)c1	.	45	.	.
O=C(CCC(=O)Nc1ccccc1)NNC(=O)COc1ccccc1	/	/	.	.
N#Cc1c(N)nc(SCc2ccccn2)c(C#N)c1-c1cccs1	54	.	.	.
Cc1cc(S(=O)(=O)NCc2ccccc2)ccc1OCC(=O)Nc1cccc([N+](=O)[O-])c1	/	/	.	.
Clc1ccc(/C=C/c2nc3ccccc3[nH]2)c(Cl)c1	75.3	.	.	.
C=CCC1(O)C(=O)N2C(=C1C(=O)N1CCOCC1)c1ccccc1CC2(C)C (configuration not stated)	.	.	.	.
O=C1c2ccccc2C(=O)c2c(NCc3cccnc3)cccc21	34	.	.	.
COC(=O)c1ccc(Sc2ccccc2NS(=O)(=O)c2ccc(C)cc2)nc1	.	.	.	.
Cc1ccc(/C=C/C(=O)c2ccccc2)cc1	.	.	.	.
O=C(CSc1ccccc1Cl)N1CCC(c2nc3ccccc3s2)CC1	64	.	.	.
COc1ccc(/C=N/NC(=O)CNC(=O)C2COc3ccccc3O2)cc1OC (configuration not stated)	/	/	.	.
COc1ccc(NS(=O)(=O)c2ccc3c(c2)Cc2ccccc2-3)cn1	64.6	.	.	.
CC1=C(C#N)C(Nc2ccc(C)cn2)(C(F)(F)F)C(=O)N1 (configuration not stated)	.	.	.	.
SMILES	PostGolgi ctrl	PostGolgi yeast	Yeast life ext	Yeast growth inh
O=C(CN1CCN(c2ccccn2)CC1)Nc1ccccc1	.	.	.	.
O=C(CN(C(=O)c1ccccc1Cl)C1CCCCC1)Nc1ccc(Cl)c([N+](=O)[O-])c1	35.6	.	.	.
COc1cc(/C=N/NC(N)=S)ccc1OC(=O)c1ccc(C)cc1	52	.	.	.
O=C(c1cccs1)N(Cc1nc2sc3c(c2c(=O)[nH]1)CCCC3)C1CCCC1	.	.	.	.
Cc1cccc(NC(=O)c2cn(-c3ccccc3)nc2-c2ccccc2)c1	/	/	.	.
Cc1cc(N2CCN(c3ccccc3)CC2)nc(-c2ccccc2O)n1	77	82	.	.
COc1ccccc1CNC(=O)c1ccc(NS(=O)(=O)c2c(C)noc2C)cc1	.	.	.	.
c1ccc(Nc2nc(N3CCCCC3)nc(N3CCCCC3)n2)cc1	53	.	.	.
Cc1[nH]c2ccccc2c1Cc1nnc(SCc2ccccc2)o1	34.5	.	.	.
COc1ccc(N(CC(=O)NCc2ccco2)S(=O)(=O)c2ccc(OC)c(OC)c2)cc1	.	.	.	.
BrC(=C\c1ccccc1)/C=N/N1CCN(c2ccccn2)CC1	37.7	.	.	.
COc1ccc(C2C(C(=O)N3CCOCC3)CCC(=O)N2c2cc(OC)c(OC)c(OC)c2)cc1 (configuration not stated)	.	.	.	.
O=C(OCCN(C1=NS(=O)(=O)c2ccccc21)c1ccc(Cl)cc1)c1ccco1	.	.	.	.
CCc1cc2c(SCC(=O)O)ncnc2s1	.	.	.	.

Assay outcomes deposited in PubChem BioAssay by SRMLSC.
